# Source: PubChem
# Hck-Nef inh: human Hck-Nef kinase inhibition. P08631. Recombinant Hck-YEEI plus Nef, Z-Lyte FRET kinase assay. inhibition, % at 20 µM. hit rate 0.68% among 220,000;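 active = Hck-Nef kinase inhibition above about 50%, limit read from the data; inactive = inhibition below that limit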
# Target sequence (P08631 whole entry, looked up): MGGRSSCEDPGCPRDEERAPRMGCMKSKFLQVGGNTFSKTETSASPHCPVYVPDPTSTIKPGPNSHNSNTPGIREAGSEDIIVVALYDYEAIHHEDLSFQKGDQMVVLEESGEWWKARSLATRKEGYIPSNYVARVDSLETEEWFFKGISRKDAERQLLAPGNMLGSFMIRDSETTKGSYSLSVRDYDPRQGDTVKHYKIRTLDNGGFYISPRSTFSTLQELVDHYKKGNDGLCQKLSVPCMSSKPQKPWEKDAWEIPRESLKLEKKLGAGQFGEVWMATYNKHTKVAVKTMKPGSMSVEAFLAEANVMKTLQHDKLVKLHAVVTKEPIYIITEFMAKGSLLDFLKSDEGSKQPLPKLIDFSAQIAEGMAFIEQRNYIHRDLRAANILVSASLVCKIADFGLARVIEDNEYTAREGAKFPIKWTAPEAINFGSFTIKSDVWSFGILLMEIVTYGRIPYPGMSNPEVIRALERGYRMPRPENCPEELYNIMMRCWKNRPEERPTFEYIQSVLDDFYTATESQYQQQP
# RanGTP-Impb inh: inhibitors of RanGTP-importin-beta interaction, primary screen, biochemical, FRET, CFP-Ran, YFP-importin-beta, homogeneous; cell-free CFP-Ran/YFP-importin-beta FRET ratio; inhibition, % (concentration not given with the values); hit rate 1.1% among 300,000;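 active = more than half of the replicate wells show a fall in the fluorescence ratio signal beyond about 16%, limit read from the data, passing the limit was not always enough; inconclusive = exactly half of the replicate wells pass the set limit; inactive = fewer than half of replicates pass the limit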
# Runt-CBFb FRET: inhibitors of human RUNX1 Runt domain binding to CBFb; Q01196+Q13951; Cerulean-Runt/Venus-CBFb FRET ratio 530/480, 1 h; inhibition, % at 20 µM; hit rate 0.46% among 220,000; AID 1496;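 active = inhibition over about 50% at 20 µM in the single-dose screen, limit read from the data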
#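 Assay system: Cerulean-Runt domain fusion protein, energy donor; Signal: fluorescence energy transfer, 422 nm excitation, 530/480 nm emission; Timing: 1 h compound exposure, room temperature; Control set: unlabeled CBFb; Medium: Tris buffer pH 7.5 with salts and BSA; Compound: single test concentration of 20 µM, 1% DMSO final; Probe or stimulus: Venus-CBFb 100 nM.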
# Runt-SMMHC FRET: inhibitors of human RUNX1 Runt domain binding to CBFb-SMMHC; inhibition, % at 20 µM; hit rate 0.74% among 220,000; Q01196+Q13951; Cerulean-Runt/Venus-CBFb-SMMHC FRET ratio 530/480, 1 h;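 active = mean inhibition across duplicate retests at 20 µM reaching about 50%, limit read from the data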;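 note: inhibitors lower the FRET ratio by blocking Runt binding to CBFb-SMMHC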
# Hck Nef conf: confirmation of Hck-Nef kinase inhibitors; shares compounds with Hck-Nef inh; Recombinant Hck-YEEI:Nef, Z-Lyte FRET kinase assay; calls only at 10 µM; hit rate 28% among 1,300; AID 463188;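 active = average inhibition of at least 50%, with Z-scores no higher than 3 in both the phospho-tyrosine peptide and fluorescence counterscreens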
# Hits are given with their value; 0 = inactive; ? = inconclusive; - = no result given; + = active, no number. A selection: hits, their analogues and other compounds. The true share with any hit is near 1.7%.
SMILES,Hck-Nef inh,RanGTP-Impb inh,Runt-CBFb FRET,Runt-SMMHC FRET,Hck Nef conf
O=c1cc(-c2ccc(O)c(O)c2)oc2cc(O)cc(O)c12,91.1,0,0,0,+
COc1ccc(C2CC(c3cccs3)=NN2c2ccc(C=O)cc2)cc1 (centres undefined),53.9,0,0,73.1,0
COc1ccc(-c2ccc(-c3noc(-c4ccccc4C)n3)c(OC)n2)cc1,0,23,0,0,-
Cc1ccc(S(=O)(=O)NCC2(c3ccccc3)CCOCC2)cc1,0,0,0,0,-
Cc1cc(Nc2c(C)n(C)n(-c3ccccc3)c2=O)n2c(nc3ccccc32)c1C#N,0,107.1,0,0,-
COc1ccc2c(c1)c(=O)oc1cc(O)ccc12,0,0,0,0,-
Cc1ccc(Oc2ccc(-c3nc(N)nc(N)n3)cc2)cc1C,76,0,0,0,0
O=Cc1cc(N=Nc2ccccc2Cl)ccc1O,56.6,0,0,0,+
COc1cccc(/C=N/NC(=O)c2cnn(-c3ccccc3)c2N)c1,94,0,0,0,0
N#Cc1ccccc1OCC(=O)OCCCOC(=O)COc1ccccc1C#N,-,0,-,-,-
COc1ccc(NC(=O)c2cc([N+](=O)[O-])ccc2O)cc1,52.5,0,0,0,0
COc1ccc(-c2ncc(CN3CCC(CO)(Cc4cccc(OC)c4)CC3)cn2)cc1,0,82,0,0,-
C/C=C\C=C/C(=O)Nc1cccc(C2=NOC3(C2)C[C@H](C(N)=O)N(C(=O)c2ccc(OC)cc2)C3)c1 (some centres undefined),0,0,0,0,-
O=C(/C=C/c1cn(-c2ccccc2)nc1-c1ccccc1)Nc1ccc(C(=O)O)cc1,0,0,0,0,-
Cc1cc(O)ccc1Nc1nc(-c2cccnc2)cs1,-,0,-,-,-
Cc1cc(C)cc(OCC(=O)OC(C)C(=O)Nc2ccc(Cl)cn2)c1 (centres undefined),-,0,-,-,-
CC(C)=CCCC1(C)C=Cc2c(c(C)cc3c2[nH]c2cc(O)ccc23)O1 (centres undefined),0,0,0,0,-
N#Cc1c(-c2cccs2)nc(SCc2ccc(Cl)cc2)[nH]c1=O,69,0,0,0,+
COc1cc(Nc2ncnc(N)n2)cc(OC)c1,61.9,0,0,0,+
Cc1ccc(-c2nn3c(C)nnc3s2)cc1NC(=O)c1ccc(-c2ccc(Cl)cc2Cl)o1,50.2,-,0,0,+
O=c1c(-c2ccc(O)cc2)coc2cc(O)cc(O)c12,51.6,0,0,0,0
CC(C)(C)CC(C)(C)c1ccc(OCC(=O)N/N=C/c2ccc(S(=O)(=O)O)o2)cc1,57,0,0,0,+
CC(C)(C)c1ccc(C(=O)CC(Sc2ccc(Cl)cc2)C(=O)O)cc1 (centres undefined),76.8,0,0,0,0
O=C(Nc1cccc(S(=O)(=O)NC2=NCCCCC2)c1)c1cc(-c2ccco2)nc2ccccc12,92.9,0,0,0,+
CCOC(=O)Cc1csc(NC(=O)COc2ccc(C)cc2)n1,0,0,0,0,-
SMILES,Hck-Nef inh,RanGTP-Impb inh,Runt-CBFb FRET,Runt-SMMHC FRET,Hck Nef conf
Cc1nn2c(NCCN(C)C)c3c(nc2c1-c1ccccc1)CCCC3,0,0,0,0,-
O=C(c1ccco1)N(Cc1ccc2c(c1)OCO2)Cc1cc2cc3c(cc2[nH]c1=O)OCO3,126,0,0,0,0
Cc1cc(C)cc(N(CCC#N)C(=O)COC(=O)c2ccc(OCc3c(C)noc3C)cc2)c1,-,0,-,-,-
C=CCn1c(=O)c(C(=O)Nc2cc(C)ccn2)c(O)c2ccccc21,-,0,-,-,-
C=CCNC(=O)/C(C#N)=C/c1c(N2CCCCCC2)nc2ccccn2c1=O,-,0,-,-,-
NC(=S)n1[nH]c(-c2ccc([N+](=O)[O-])cc2)c(N=Nc2cccc([N+](=O)[O-])c2)c1=O,76.0,0,0,0,+
Cc1ccc(C)c(N2CCN(C(=O)c3ccc4nc(-c5ccco5)c(-c5ccco5)nc4c3)CC2)c1,0,52,0,0,-
CCOC(=O)c1c(-c2ccccc2)oc2ccc(OCC(O)CNCCN(C)C)cc12 (centres undefined),-,0,-,-,-
COC(=O)c1nn(-c2ccccc2)c(Sc2ccc(Cl)cc2)c1/C=N/O,0,0,0,0,-
CCOc1ccc(NC(=O)Cn2sc3nc(C)cc(C)c3c2=O)cc1,0,0,0,0,-
CN(Cc1ccccc1F)C(=O)c1sccc1-c1ccccc1,-,0,-,-,-
COC(=O)c1ccccc1NC(=O)N1CCN(Cc2ccco2)CC1,64,0,0,0,0
CCOC(=O)C1CCN(C(=O)c2cc3c(=O)n4ccccc4nc3n2C)CC1,0,?,0,51,-
O=C(CN1C(=O)C2C3CC(C(Br)C3Br)C2C1=O)N1CCN(Cc2ccccc2)CC1 (centres undefined),0,0,0,0,-
O=C(CSc1nncc2ccccc12)Nc1cccc(O)c1,-,0,-,-,-
Cc1c(Cl)cccc1NS(=O)(=O)c1ccc2c(c1)C1C=CCC1C(c1ccc(C(=O)O)cc1)N2 (centres undefined),63,-,0,0,+
COC(=O)CCc1c(C)c(C(=O)c2cc(OC)c(OC)c(OC)c2)c2ccccn12,-,0,-,-,-
Nc1c2c(=O)oc(-c3ccccc3)cc2nn1-c1ccccc1,67.2,0,0,0,0
N#C/C(=C\c1c(N2CCN(c3ccccc3)CC2)nc2ccccn2c1=O)S(=O)(=O)c1ccccc1,-,0,-,-,-
COc1ccc(-c2ccc(-c3noc(-c4cccc(OC)c4)n3)c(OC)n2)cc1,0,0,0,0,-
Cc1ccc(-c2nc(CS(=O)CC(=O)NCc3ccc4c(c3)OCO4)c(C)o2)cc1 (centres undefined),-,0,-,-,-
O=c1c2ccccc2c(C=Nc2ccccc2O)c(O)n1-c1nccs1,0,41,0,0,-
CC(NCc1ccccc1)c1ccccc1O (centres undefined),0,0,0,0,-
O=C(Cc1ccc(S(=O)(=O)N2CCOCC2)s1)NCCc1ccc(F)cc1,-,0,-,-,-
CCNC(=O)/C(C#N)=C/c1c(N2CCN(c3cccc(Cl)c3)CC2)nc2c(C)cccn2c1=O,-,0,-,-,-
SMILES,Hck-Nef inh,RanGTP-Impb inh,Runt-CBFb FRET,Runt-SMMHC FRET,Hck Nef conf
O=C1COc2ccc(C(=O)c3ccccc3C(=O)NCc3ccco3)cc2N1,0,0,0,0,-
O=c1c2c3c(sc2[nH]c(=S)n1Cc1ccco1)CCC3,80.6,0,0,0,0
NS(=O)(=O)c1ccc(NC(=O)/C=C/c2cn(-c3ccccc3)nc2-c2cccc(Cl)c2)cc1,89.6,0,0,0,0
COc1ccc(CCN2CCCn3c2nc2c3c(=O)n(C)c(=O)n2C)cc1OC,-,0,-,-,-
Cc1ccc(-n2sc3ccccc3c2=O)cc1S(=O)(=O)N1CCCCC1,114.8,0,0,0,+
CC1Cc2cc(S(=O)(=O)N3CCC(C(N)=O)CC3)ccc2N1C(=O)C1CC1 (centres undefined),-,18,-,-,-
CCC(=O)Nc1cc(-c2cc3ccccc3oc2=O)ccc1OC,0,0,0,0,-
COc1cc(NC(=O)C2C3CCC(O3)C2C(=O)O)cc(OC)c1 (centres undefined),-,0,-,-,-
O=C(Nc1ccccn1)N1CCOCC1,0,0,0,0,-
O=C(Nc1ccc(Cl)cc1)N1CCCC1,0,0,0,0,-
